Results published in ChEMBL document CHEMBL1131472, “A1 adenosine receptor antagonists as ligands for positron emission tomography (PET) and single-photon emission tomography (SPET)” (J Med Chem, 1998).
“And” between values parts separate entries of the source, which are not always exact repeats. Equal values may be shown once.

Biological target: T1, Adenosine receptor A1 (Bos taurus, UniProt P28190)
T1 sequence (P28190 whole entry): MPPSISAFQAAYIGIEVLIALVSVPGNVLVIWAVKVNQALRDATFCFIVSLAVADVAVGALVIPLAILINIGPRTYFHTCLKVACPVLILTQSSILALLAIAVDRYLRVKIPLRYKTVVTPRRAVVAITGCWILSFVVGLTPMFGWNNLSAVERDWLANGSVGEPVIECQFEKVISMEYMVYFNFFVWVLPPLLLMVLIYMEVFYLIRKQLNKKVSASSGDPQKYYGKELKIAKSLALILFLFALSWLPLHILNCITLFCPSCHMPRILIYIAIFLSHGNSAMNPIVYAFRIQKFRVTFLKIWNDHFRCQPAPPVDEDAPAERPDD
Test: Displacement of [3H]CPX from Adenosine A1 receptor of bovine brain cerebral cortex membranes
Assay type: tissue-based
Method in brief: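 Competition binding at room temperature in 50 mM Tris·HCl, 0.02% CHAPS, pH 7.4. Mixture held 0.2 nM [3H]CPX, 25 µg bovine cerebral cortex membranes and 0.2 U/mL adenosine deaminase. Membranes were added to start binding, and incubation was stopped after 2 h by glass-fibre filtration. Bound radioactivity was counted by liquid scintillation. Nonspecific binding was defined with 10 µM (R)-PIA. Ki came from nonlinear curve fitting as the geometric mean (95% confidence limits) of 3-5 experiments in duplicate.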

SMILES | Ki
CCCn1c(=O)c2[nH]c(C3CCCC3)nc2n(CC(C)F)c1=O (stereo unspecified) | 0.094 nM
CCCn1c(=O)n(CCCF)c(=O)c2nc(C3CCCC3)[nH]c21 | 0.216 nM
CCCn1c(=O)c2nc(C3CCCC3)[nH]c2n(CCCF)c1=O | 0.183 nM
CCCn1c(=O)n(COCC)c(=O)c2[nH]c(C3CCCC3)nc21 | 0.286 nM
CCCn1c(=O)c2nc(C3CCCC3)[nH]c2n(C)c1=O | 0.31 nM
CCCn1c(=O)c2nc(C3CCCC3)[nH]c2n(CCOC)c1=O | 0.493 nM
CCCn1c(=O)n(C)c(=O)c2[nH]c(C3CCCC3)nc21 | 0.526 nM
CCCn1c(=O)c2nc(C3CCCC3)[nH]c2n(C/C=C/I)c1=O | 0.237 nM
CCCn1c(=O)c2[nH]c(C3CCCC3)nc2n(CCC)c1=O [1,3-DIPROPYL-8-CYCLOPENTYLXANTHINE [DPCPX]] | 0.155 nM and 0.17 nM
CCCn1c(=O)n(CC(C)F)c(=O)c2[nH]c(C3CCCC3)nc21 (stereo unspecified) | 1.23 nM
CCCn1c(=O)[nH]c2nc(C3CCCC3)n(C)c2c1=O | 149 nM
